In PubChem BioAssay:
Calls of active or inactive are those of the source.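 Rule for the calls, unless noted: active = mean duplicate potentiation above the buffer control mean plus 5 SD of buffer wells; inactive = the rest.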

target: Potassium voltage-gated channel subfamily KQT member 1 (Homo sapiens) (UniProt P51787); assay: KCNQ1 potassium channel potentiators, confirmation, FluxOR thallium flux, CHO cells, duplicates (AID 493007;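 active = potentiation averaged over duplicate wells exceeding buffer-only control mean by more than 3 SD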;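 for outcome: cells depolarized by a potassium plus thallium sulfate stimulus after compound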;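 for potentiation: 0% = buffer-only wells and 100% = R-L3 activator control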); conditions: KCNQ1 cell line, FluxOR thallium flux fluorescence, at 10 µM; active compounds read high, % of reference activator effect, buffer zero
Sequence (P51787 whole entry, looked up): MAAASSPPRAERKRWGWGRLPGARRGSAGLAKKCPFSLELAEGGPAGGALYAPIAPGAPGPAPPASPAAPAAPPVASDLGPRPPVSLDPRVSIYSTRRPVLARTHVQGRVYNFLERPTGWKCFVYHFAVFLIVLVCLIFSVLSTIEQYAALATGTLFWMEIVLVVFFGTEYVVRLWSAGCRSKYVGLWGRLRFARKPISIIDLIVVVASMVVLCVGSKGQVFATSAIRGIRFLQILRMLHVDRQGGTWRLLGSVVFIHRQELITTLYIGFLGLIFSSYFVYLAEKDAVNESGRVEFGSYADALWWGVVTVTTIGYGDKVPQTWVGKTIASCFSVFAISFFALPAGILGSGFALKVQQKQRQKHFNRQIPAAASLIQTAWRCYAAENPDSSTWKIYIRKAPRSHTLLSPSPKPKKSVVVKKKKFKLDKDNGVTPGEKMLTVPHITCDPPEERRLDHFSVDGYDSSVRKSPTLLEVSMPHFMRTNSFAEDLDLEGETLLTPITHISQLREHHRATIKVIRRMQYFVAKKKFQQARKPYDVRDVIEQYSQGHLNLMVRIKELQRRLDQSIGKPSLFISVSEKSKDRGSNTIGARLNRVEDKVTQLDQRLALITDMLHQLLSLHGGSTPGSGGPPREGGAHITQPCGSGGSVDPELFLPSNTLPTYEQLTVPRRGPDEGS
Summary of the method: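 Assay system: CHO cells carrying KCNQ1 | Controls: Buffer and R-L3 controls | Schedule: FluxOR dye loading 90 min, compound exposure 20 min, room temperature | Read-out: Baseline-normalized fluorescence change, percent of buffer-to-R-L3 range | Replicates: Each compound tested in duplicate | Technique: Kinetic thallium influx fluorescence with FluxOR dye, 10 s baseline, 110 s post-stimulus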

outcome, inactive:
CN(C)CCCNc1nc2sc3c(c2c(=O)n1CCc1ccccc1)CCCCC3, COc1cc2c(cc1OC)CN(C(=O)CNC(=O)c1ccc(OC(F)F)cc1)CC2, O=C(NCc1ccccc1)C(=O)NCC1CCCN1S(=O)(=O)c1cccs1 (configuration not stated), CCc1nccn1S(=O)(=O)c1ccc2ccc(C)cc2c1, CC(=O)c1ccc(N2CCN(C(=O)c3ccc(NC(=O)C4CCCO4)cc3)CC2)cc1 (configuration not stated), CC(C)(C)n1nnnc1C(c1cc2cc3c(cc2[nH]c1=O)OCCO3)N1CCSCC1 (configuration not stated), CN(CC(=O)Nc1ccc(F)c(F)c1F)C(=O)CC1OC(=O)c2ccccc21 (configuration not stated), CC1Cc2cc(/C=C3/SC(=S)NC3=O)ccc2O1 (configuration not stated), CCC(Oc1ccc(Cl)cc1)C(=O)N1CC(=O)Nc2ccccc21 (configuration not stated), COc1ccccc1CNC(=O)COC(=O)c1nccnc1N, O=C(CCOc1ccccc1)Nc1ccnn1C1CCN(Cc2ccc(CO)o2)CC1, Cc1ccc2cc(CN(C(=O)c3ccco3)c3ccccc3C)c(=O)[nH]c2c1, CCC1CCC2(CC1)NNC(=S)NN2

potentiation, active:
Cc1cccc(N=Cc2cc(Br)cc(Cl)c2O)c1 27%, CCc1ccc(C2c3[nH]c4ccccc4c3CCN2C(=O)CNC(N)=O)cc1 (configuration not stated) 31%, COc1ccc(/C=C2\SC(=O)NC2=S)cc1OC 34%, Cc1ccc(C(=O)CC(=O)c2cc(Cl)ccc2O)cc1 42.5%, Cc1ccc(C2C(/C=C3/SC(=S)NC3=O)=C(c3cccs3)Oc3ccccc32)cc1 (configuration not stated) 33%, CC1CC(C)CN(Cc2nc(N)nc(Nc3ccc4ccccc4c3)n2)C1 (configuration not stated) 43.5%, CC(=O)Nc1ccc(/C=N/N2C(=O)NC(C)(c3ccc(OC(F)F)cc3)C2=O)cc1 (configuration not stated) 100%, O=c1c2cc(Cl)ccc2nc(-c2ccc([N+](=O)[O-])cc2)n1O 193%, COc1cc(OC)cc(C(=O)Nc2nnc(SCC(=O)NCc3ccco3)s2)c1 30%

target: Potassium voltage-gated channel subfamily KQT member 2 (Rattus norvegicus) (UniProt O88943); assay: rat KCNQ2 channel potentiation, selectivity assay for KCNQ1 potentiator project, KCNQ2-CHO-K1 cells (AID 493009); conditions: FluxOR thallium flux fluorescence, at 10 µM; active compounds read high, scaled: buffer 0, activator control 100;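 note: assay conditions were tuned for KCNQ1 rather than KCNQ2 modulators; signal is max minus min fluorescence divided by baseline after thallium stimulus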
Sequence (O88943 whole entry, looked up): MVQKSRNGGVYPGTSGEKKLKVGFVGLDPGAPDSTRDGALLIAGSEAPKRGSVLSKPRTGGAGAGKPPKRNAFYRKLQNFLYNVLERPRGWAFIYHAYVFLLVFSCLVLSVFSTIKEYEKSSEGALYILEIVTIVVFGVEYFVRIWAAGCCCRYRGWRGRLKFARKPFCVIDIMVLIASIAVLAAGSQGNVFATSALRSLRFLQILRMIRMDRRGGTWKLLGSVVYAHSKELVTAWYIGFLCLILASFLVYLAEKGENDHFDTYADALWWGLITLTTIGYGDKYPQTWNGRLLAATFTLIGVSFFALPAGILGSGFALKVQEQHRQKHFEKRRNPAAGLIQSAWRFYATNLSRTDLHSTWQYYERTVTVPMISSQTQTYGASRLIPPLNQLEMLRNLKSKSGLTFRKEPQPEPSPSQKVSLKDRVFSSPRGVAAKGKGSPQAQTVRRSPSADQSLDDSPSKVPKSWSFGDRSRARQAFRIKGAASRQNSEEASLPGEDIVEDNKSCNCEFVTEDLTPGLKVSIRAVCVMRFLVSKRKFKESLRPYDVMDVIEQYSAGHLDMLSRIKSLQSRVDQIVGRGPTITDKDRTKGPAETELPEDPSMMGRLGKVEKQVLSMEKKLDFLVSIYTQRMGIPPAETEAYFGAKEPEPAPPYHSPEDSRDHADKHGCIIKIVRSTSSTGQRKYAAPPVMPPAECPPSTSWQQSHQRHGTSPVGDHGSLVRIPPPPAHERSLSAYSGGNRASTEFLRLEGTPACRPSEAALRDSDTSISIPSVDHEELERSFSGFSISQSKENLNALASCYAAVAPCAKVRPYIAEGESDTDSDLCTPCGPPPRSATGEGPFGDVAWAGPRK

potentiation, active:
O=C1NC(=S)SC1=C1CCCC1 166%, CCOc1ccc(/C=C2/SC(=O)NC2=S)cc1 379%, CC(Sc1n[nH]c(N)n1)C(=O)NC1CCCCC1C (configuration not stated) 172%, Cc1nn(C)c(C(=O)NC(=S)Nc2ccccc2Br)c1Cl 254%, COC(=O)c1cn(NC(=O)Cc2ccc(Cl)c(Cl)c2)c(=O)c2ccccc12 252%, CCOc1ccc(C(=O)NC(=S)N(Cc2ccccc2)Cc2ccccc2)cc1 522%, Cc1nn(-c2ccccc2)c(Cl)c1/C=C1\SC(=S)NC1=O 704%, CCOc1ccc(CN(CCC#N)C(=S)NC(=O)c2ccccc2)cc1 216%, O=C(NC(=S)Nc1ccccc1)c1ccc(Br)o1 158%, CC(C)C1Cc2c(sc3[nH]c(=S)n(Cc4ccccc4)c(=O)c23)CO1 (configuration not stated) 362%, COc1ccc(C)cc1NC(=O)C(=O)NNC(=O)COc1ccc(Cl)cc1 258%, CCc1ccc(C2c3[nH]c4ccccc4c3CCN2C(=O)CNC(N)=O)cc1 (configuration not stated) 156%, COc1ccc(/C=C2\SC(=O)NC2=S)cc1OC 191%, Cc1ccc(C(=O)CC(=O)c2cc(Cl)ccc2O)cc1 152%, CC1CC(C)CN(Cc2nc(N)nc(Nc3ccc4ccccc4c3)n2)C1 (configuration not stated) 165%, CC(=O)Nc1ccc(/C=N/N2C(=O)NC(C)(c3ccc(OC(F)F)cc3)C2=O)cc1 (configuration not stated) 234%, O=c1c2cc(Cl)ccc2nc(-c2ccc([N+](=O)[O-])cc2)n1O 456%, COc1cc(OC)cc(C(=O)Nc2nnc(SCC(=O)NCc3ccco3)s2)c1 158%

outcome, inactive:
COc1ccc(C(=O)N2CCC(n3nccc3NC(=O)C3CCOC3)CC2)cc1 (configuration not stated), COc1cc(CNCc2ccccn2)ccc1OCc1c(Cl)cccc1Cl, COC(=O)c1ccc(/C=C/c2ccc3cccc(OC)c3n2)cc1, CCc1ccc(CNC(=O)CCn2nc(C)c3c(C)n(-c4ccccc4)nc3c2=O)cc1, COc1ccccc1C(=O)Nc1ccnn1C1CCN(CCCC2CCCC2)CC1, COc1ccc2oc(C(=O)OCC(=O)N3CC(C)OC(C)C3)c(C)c2c1 (configuration not stated), CCc1ccc(-c2c(C)sc(NC(C)=O)c2C(N)=O)cc1, CN(C)CCCNc1nc2sc3c(c2c(=O)n1CCc1ccccc1)CCCCC3, COc1cc2c(cc1OC)CN(C(=O)CNC(=O)c1ccc(OC(F)F)cc1)CC2, O=C(NCc1ccccc1)C(=O)NCC1CCCN1S(=O)(=O)c1cccs1 (configuration not stated), CCc1nccn1S(=O)(=O)c1ccc2ccc(C)cc2c1, Cc1cccc(N=Cc2cc(Br)cc(Cl)c2O)c1, CC(=O)c1ccc(N2CCN(C(=O)c3ccc(NC(=O)C4CCCO4)cc3)CC2)cc1 (configuration not stated), CC(C)(C)n1nnnc1C(c1cc2cc3c(cc2[nH]c1=O)OCCO3)N1CCSCC1 (configuration not stated), CN(CC(=O)Nc1ccc(F)c(F)c1F)C(=O)CC1OC(=O)c2ccccc21 (configuration not stated), Cc1ccc(C2C(/C=C3/SC(=S)NC3=O)=C(c3cccs3)Oc3ccccc32)cc1 (configuration not stated), CC1Cc2cc(/C=C3/SC(=S)NC3=O)ccc2O1 (configuration not stated), CCC(Oc1ccc(Cl)cc1)C(=O)N1CC(=O)Nc2ccccc21 (configuration not stated), COc1ccccc1CNC(=O)COC(=O)c1nccnc1N, O=C(CCOc1ccccc1)Nc1ccnn1C1CCN(Cc2ccc(CO)o2)CC1, Cc1ccc2cc(CN(C(=O)c3ccco3)c3ccccc3C)c(=O)[nH]c2c1, CCC1CCC2(CC1)NNC(=S)NN2
